Test results from ChEMBL document CHEMBL4308872, “Dose dependent actions of LCL521 on acid ceramidase and key sphingolipid metabolites” (2018).
Activity calls are given as the source filed them. The rule behind the calls is not given here.

Columns and labels:
UMSCC14A = assay: Down regulation of ACDase protein expression in human UMSCC14A cells at 5 to 10 uM after 5 hrs by Western blot analysis; format: functional, cell-based
Summary of the method: (§1)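 Cell lines SCC14A (mouth squamous carcinoma) and PPC-1 (prostate cancer) given a single treatment of LCL521; ACDase protein detected by western blot.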

MCF7 [1] = assay: Down regulation of alpha-ACDase protein expression in human MCF7 cells at >2.5 uM after 1 hr by Western blot analysis; format: functional, cell-based
Summary of the method: (§2)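 MCF7 cells seeded overnight (1×10^6 per 100 mm dish) were exposed to vehicle or 10 μM LCL521 for 1, 2, 5, 8, 15 and 24h, or to 0.1–10 μM for 1h. α- and precursor (P-)ACDase detected by western blot; actin monitored loading and transfer.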

MCF7 [2] = assay: Down regulation of p-ACDase expression in human MCF7 cells at 10 uM after 24 hrs in presence of cyclohexamide by Western blot analysis; format: functional, cell-based
Summary of the method: (§3)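 MCF7 cells pretreated 1h with vehicle or 40 μM cycloheximide, then given vehicle or 10 μM LCL521 alone or combined for 1, 8 and 24h. P- and α-ACDase detected by western blot against actin.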

[3] = target: T1, Acid ceramidase (Homo sapiens) (UniProt Q13510); assay: Inhibition of ACDase in human MCF7 cells assessed as upregulation of dihydroceramide species at 10 uM treated for 24 hrs after 1 hr treatment with myriocin by LC-MS/MS analysis; format: cell-based
T1 sequence (whole entry): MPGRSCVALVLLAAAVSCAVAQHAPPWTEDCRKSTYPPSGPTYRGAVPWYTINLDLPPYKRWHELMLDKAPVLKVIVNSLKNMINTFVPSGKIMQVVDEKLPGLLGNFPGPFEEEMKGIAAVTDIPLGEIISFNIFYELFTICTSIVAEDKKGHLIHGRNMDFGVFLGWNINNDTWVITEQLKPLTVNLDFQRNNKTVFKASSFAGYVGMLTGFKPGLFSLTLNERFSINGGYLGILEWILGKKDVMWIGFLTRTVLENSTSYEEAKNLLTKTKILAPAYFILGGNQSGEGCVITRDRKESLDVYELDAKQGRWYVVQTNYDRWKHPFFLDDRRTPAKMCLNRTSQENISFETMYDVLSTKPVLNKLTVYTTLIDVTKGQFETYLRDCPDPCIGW
Summary of the method: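 MCF7 cells pretreated 1h with 100nM myriocin, then combined with vehicle or 10 μM LCL521 for 24h. Cn-dhCer quantified by LC-MS/MS per nmol lipid phosphate; triplicates.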

[4] = target: T1, Acid ceramidase (Homo sapiens); assay: Inhibition of ACDase in human MCF7 cells assessed as down regulation of sphingosine 1-phosphate at 1 uM after 10 hrs by LC-MS/MS analysis; format: cell-based
Summary of the method: (§4)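 MCF7 cells received vehicle or 1 μM LCL521 for 10h. Lipids were extracted from cell pellets, and Cer, Sph and S1P were quantified by LC-MS/MS as pmol/nmol lipid phosphate, expressed as % control; means ± st dev of 5 replicates.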

[5] = target: T1, Acid ceramidase (Homo sapiens); assay: Inhibition of ACDase in human MCF7 cells assessed as down regulation of sphingosine 1-phosphate at 10 uM after 24 hrs by LC-MS/MS analysis; format: cell-based
Summary of the method: (§5)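 Exposure of MCF7 cells to vehicle or 10 μM LCL521 for 0.25–24h. Cer, Sph and S1P measured by LC-MS/MS in pellet lipid extracts, normalized to lipid phosphate, given as % control; means ± st dev of 4 replicates.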

[6] = target: T1, Acid ceramidase (Homo sapiens); assay: Inhibition of ACDase in human MCF7 cells assessed as upregulation of dihydroceramide species at 10 uM after 8 to 24 hrs by LC-MS/MS analysis; format: cell-based
Summary of the method: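 Over 8 and 24h, MCF7 cells received vehicle or 10 μM LCL521. Cn-dhCer species and dhSph quantified by LC-MS/MS in extracted lipids, normalized to lipid phosphate; means ± st dev of 4 replicates.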

[7] = target: T1, Acid ceramidase (Homo sapiens); assay: Inhibition of ACDase in human MCF7 cells assessed as upregulation of C14-ceramide species at 10 uM after 1 hr by LC-MS/MS analysis; format: cell-based
Summary of the method: (§6)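 MCF7 cells treated 1h with vehicle or 10 μM LCL521. Chain-length ceramide species and Sph in pellet lipid extracts quantified by LC-MS/MS per nmol lipid phosphate; means ± st dev of 6 replicates, t-test against control.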

MCF7 [8] = assay: Down regulation of alpha-ACDase protein expression in human MCF7 cells at 1 uM after 1 hr by Western blot analysis; format: functional, cell-based
Summary of the method: (§7)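 MCF7 cells (RPMI 1640, 10% FBS, 37°C, 5% CO2; 1×10^6 seeded in 100 mm dishes overnight) exposed to vehicle or LCL521, 0.1–10 μM for 1h, or 1 μM for 0.25–10h. α-ACDase detected by western blot, with actin as the loading/transfer control.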

MCF7 [9] = assay: Down regulation of alpha-ACDase protein expression in human MCF7 cells at 10 uM after 1 hr by Western blot analysis; format: functional, cell-based; summary of the method: as §2
MCF7 [10] = assay: Down regulation of alpha-ACDase protein expression in human MCF7 cells at 10 uM treated for 5 hrs after pretreatment with 4 uM CA-074me for 30 mins by Western blot analysis; format: functional, cell-based
Summary of the method: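 MCF7 cells pretreated with a cathepsin B inhibitor, then exposed to 10 μM LCL521. α-ACDase protein assessed by western blot.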

[11] = target: T2, Sphingolipid delta(4)-desaturase DES1 (Homo sapiens) (UniProt O15121); assay: Inhibition of dihydroceramide desaturase in human MCF7 cells assessed as decrease in remaining activity at 5 to 10 uM after 24 hrs; format: cell-based
T2 sequence (whole entry): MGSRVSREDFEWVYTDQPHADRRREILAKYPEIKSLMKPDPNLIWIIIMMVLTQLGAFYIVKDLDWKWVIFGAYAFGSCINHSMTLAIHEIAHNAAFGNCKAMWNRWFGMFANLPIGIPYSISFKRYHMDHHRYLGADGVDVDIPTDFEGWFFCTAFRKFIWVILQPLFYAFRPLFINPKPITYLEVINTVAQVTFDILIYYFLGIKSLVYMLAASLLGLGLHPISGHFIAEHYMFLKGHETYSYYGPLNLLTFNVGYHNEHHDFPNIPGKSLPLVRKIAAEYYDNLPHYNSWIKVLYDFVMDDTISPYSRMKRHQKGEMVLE
Summary of the method: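 Intact MCF7 cells (3×10^6 seeded in 150 mm dishes overnight) treated with vehicle or LCL521 for 24h. Cells were then pelleted and dihydroceramide desaturase activity assayed by a prior method. Means ± st dev of triplicates versus 0 μM.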

MCF7 [12] = assay: Down regulation of alpha-ACDase expression in human MCF7 cells at 1 uM after 10 hrs by Western blot analysis; format: functional, cell-based
[13] = target: T1, Acid ceramidase (Homo sapiens); assay: Inhibition of ACDase in human MCF7 cells assessed as down regulation of sphingosine at 10 uM after 24 hrs by LC-MS/MS analysis; format: cell-based; summary of the method: as §5
PPC-1 = assay: Down regulation of ACDase protein expression in human PPC1 cells at 5 to 10 uM after 5 hrs by Western blot analysis; format: functional, cell-based; summary of the method: as §1
MCF7 [14] = assay: Down regulation of alpha-ACDase expression in human MCF7 cells at 10 uM after 2 to 24 hrs by Western blot analysis; format: functional, cell-based; summary of the method: as §2
[15] = target: T1, Acid ceramidase (Homo sapiens); assay: Inhibition of ACDase in human MCF7 cells assessed as down regulation of sphingosine at 1 uM after 10 hrs by LC-MS/MS analysis; format: cell-based; summary of the method: as §4
[16] = target: T1, Acid ceramidase (Homo sapiens); assay: Inhibition of ACDase in human MCF7 cells assessed as upregulation of ceramide at 10 uM after 2 hrs by LC-MS/MS analysis; format: cell-based; summary of the method: as §5
MCF7 [17] = assay: Down regulation of alpha-ACDase protein expression in human MCF7 cells up to 1 uM after 1 hr by Western blot analysis; format: functional, cell-based; summary of the method: as §7
[18] = target: T1, Acid ceramidase (Homo sapiens); assay: Inhibition of ACDase in human MCF7 cells assessed as down regulation of sphingosine at 10 uM after 1 to 24 hrs by LC-MS/MS analysis; format: cell-based; summary of the method: as §5
[19] = target: T1, Acid ceramidase (Homo sapiens); assay: Inhibition of ACDase in human MCF7 cells assessed as down regulation of sphingosine at 10 uM after 2 hrs by LC-MS/MS analysis; format: cell-based; summary of the method: as §5
MCF7 [20] = assay: Down regulation of alpha-ACDase expression in human MCF7 cells at 10 uM after 8 hrs by Western blot analysis; format: functional, cell-based; summary of the method: as §2
[21] = target: T1, Acid ceramidase (Homo sapiens); assay: Inhibition of ACDase in human MCF7 cells assessed as upregulation of ceramide at 10 uM after 8 to 24 hrs by LC-MS/MS analysis; format: cell-based; summary of the method: as §5
[22] = target: T1, Acid ceramidase (Homo sapiens); assay: Inhibition of ACDase in human MCF7 cells assessed as down regulation of dihydrosphingosine at 10 uM after 1 hr by LC-MS/MS analysis; format: cell-based
MCF7 [23] = assay: Down regulation of alpha-ACDase expression in human MCF7 cells at 10 uM after 24 hrs in presence of cyclohexamide by Western blot analysis; format: functional, cell-based; summary of the method: as §3
[24] = target: T1, Acid ceramidase (Homo sapiens); assay: Inhibition of ACDase in human MCF7 cells assessed as upregulation of C16-ceramide species at 10 uM after 1 hr by LC-MS/MS analysis; format: cell-based; summary of the method: as §6
MCF7 [25] = assay: Down regulation of p-ACDase expression in human MCF7 cells at 10 uM after 8 hrs by Western blot analysis; format: functional, cell-based; summary of the method: as §2
MCF7 [26] = assay: Down regulation of p-ACDase expression in human MCF7 cells assessed as p-ACDase expression at 10 uM measured at 24 hrs by Western blot analysis; format: functional; summary of the method: as §2
[27] = target: T1, Acid ceramidase (Homo sapiens); assay: Inhibition of ACDase in human MCF7 cells assessed as upregulation of dhC16-Cer species at 10 uM after 1 hr by LC-MS/MS analysis; format: cell-based
[28] = target: T1, Acid ceramidase (Homo sapiens); assay: Inhibition of ACDase in human MCF7 cells assessed as upregulation of dihydroceramide at 10 uM after 1 hr by LC-MS/MS analysis; format: cell-based

For `CCCCCCCCCCCCCC(=O)N[C@H](COC(=O)CN(C)C)[C@H](OC(=O)CN(C)C)c1ccc([N+](=O)[O-])cc1.Cl.Cl`, the Activity (UMSCC14A) was “Active”, the Activity (MCF7 [1]) was “Dose-dependent effect” and the Activity (MCF7 [2]) was “Active”. The inhibition [3] was “inactive”, the inhibition [4] was “inactive” and the inhibition [5] was “Active”. For the same compound, the inhibition [6] was “Active”, the inhibition [7] was “Active” and the Activity (MCF7 [8]) was “inactive”. For the same compound, the Activity (MCF7 [9]) was “Active”, the Activity (MCF7 [10]) was “inactive” and the inhibition [11] was “Active”. The inhibition (MCF7 [12]) was “inactive”, the inhibition [13] was “inactive” and the Activity (PPC-1) was “Active”. The Activity (MCF7 [14]) was “Active”, the inhibition [15] was “inactive” and the inhibition [16] was “Active”. For the same compound, the Activity (MCF7 [17]) was “inactive”, the inhibition [18] was “Active” and the inhibition [19] was “Active”. For the same compound, the Activity (MCF7 [20]) was “Active”, the inhibition [21] was “Active” and the inhibition [22] was “Active”. The Activity (MCF7 [23]) was “Active”, the inhibition [24] was “Active” and the Activity (MCF7 [25]) was “Active”. The Activity (MCF7 [26]) was greater than 70%, the inhibition [27] was “Active” and the inhibition [28] was “Active”.
